Assay results: ChEMBL document CHEMBL2311295 (J Med Chem, 2013)

Key:
HCT-116 [1] = assay: Ratio of vinblastine IC50 to compound IC50 for human HCT116 cells; assay type: functional
How it was run: (§1)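 Both IC50 values come from the 72 h acid phosphatase (A405) proliferation assay: six concentrations over 0–1,000 or 0–10,000 nM, with each value the mean of 4–16 determinations.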

HCT-116/VM46 [2] = assay: Cytotoxicity against vinblastine-resistant human HCT116/VM46 cells after 72 hrs by phosphatase assay; assay type: functional, cell-based; settings: HCT-116/VM46, 72 h
How it was run: (§2)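 Cells diluted to 30,000 cells/mL in DMEM with 10% FBS and seeded into 96-well plates (100 μL per well), then grown 24 h at 37 °C under 5% CO2. Test agents were made as 1 mM DMSO stocks with 10-fold serial dilutions and tested at six concentrations over 0–1,000 nM or 0–10,000 nM, in duplicate, for 72 h. Acid phosphatase read-out: substrate in 0.1 M NaOAc pH 5.5 with 0.1% Triton X-100, 15 min at 37 °C, stopped with NaOH, A405. IC50 is the mean of 4–16 determinations.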

HCT-116 [3] = assay: Cytotoxicity against human HCT116 cells after 72 hrs by phosphatase assay; assay type: functional, cell-based; settings: HCT-116, 72 h
How it was run: as §2, with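 “A405.” for “A405. IC50 is the mean of 4–16 determinations.”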

HCT-116 [4] = assay: Ratio of IC50 for vinblastine-resistant human HCT116/VM46 cells to IC50 for human HCT116 cells; assay type: functional
How it was run: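 Ratio of IC50 in HCT116/VM46 to IC50 in HCT116. Both IC50 values come from the 72 h phosphatase (A405) growth inhibition assay: six concentrations up to 1,000 or 10,000 nM, run in duplicate, averaging 4–16 determinations each.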

Tubulin (Sus scrofa) = Tubulin (Sus scrofa) (UniProt P02554+P02550); assay: Displacement of [3H]-vinblastine from pig tubulin at 7.2 x 10^-5 M after 60 mins; assay type: protein assay
Sequence of Tubulin (Sus scrofa) (P02550 whole entry, looked up): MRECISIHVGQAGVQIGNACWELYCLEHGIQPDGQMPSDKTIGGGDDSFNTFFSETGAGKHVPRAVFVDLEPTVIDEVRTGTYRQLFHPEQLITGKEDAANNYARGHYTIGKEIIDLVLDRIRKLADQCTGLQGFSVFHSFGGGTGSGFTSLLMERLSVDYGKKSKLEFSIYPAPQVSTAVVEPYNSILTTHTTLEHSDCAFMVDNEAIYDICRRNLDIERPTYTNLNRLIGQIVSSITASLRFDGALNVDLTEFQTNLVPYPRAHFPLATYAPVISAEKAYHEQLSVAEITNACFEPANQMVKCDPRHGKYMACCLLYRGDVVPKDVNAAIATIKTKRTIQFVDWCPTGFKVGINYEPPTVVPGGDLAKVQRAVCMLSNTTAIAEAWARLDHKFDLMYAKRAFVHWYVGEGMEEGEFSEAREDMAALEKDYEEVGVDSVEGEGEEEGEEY
Sequence of Tubulin (Sus scrofa) (P02554 whole entry, looked up): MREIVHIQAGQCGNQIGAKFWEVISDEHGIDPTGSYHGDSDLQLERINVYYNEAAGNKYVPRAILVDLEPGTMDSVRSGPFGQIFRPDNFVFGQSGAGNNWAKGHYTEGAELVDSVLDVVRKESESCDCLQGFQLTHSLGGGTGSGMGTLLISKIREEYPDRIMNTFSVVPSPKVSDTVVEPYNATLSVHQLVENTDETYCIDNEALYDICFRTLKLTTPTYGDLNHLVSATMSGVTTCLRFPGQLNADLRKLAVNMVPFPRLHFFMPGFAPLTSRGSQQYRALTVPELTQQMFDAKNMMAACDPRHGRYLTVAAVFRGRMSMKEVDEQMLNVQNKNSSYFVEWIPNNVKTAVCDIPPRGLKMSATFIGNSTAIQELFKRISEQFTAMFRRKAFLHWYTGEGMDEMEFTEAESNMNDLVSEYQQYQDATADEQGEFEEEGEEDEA
How it was run: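 Purified porcine tubulin (100 µL tubulin solution diluted with 850 µL general tubulin buffer) preincubated with 25 µL of 7.2 × 10⁻⁵ M ³H-vinblastine, 15 min at 37 °C. Then 25 µL of 7.2 × 10⁻⁵ M unlabeled test alkaloid added, incubation continued 60 min. Displacement of bound ³H-vinblastine measured by a previously described procedure.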

HCT-116/VM46 [5] = assay: Ratio of vinblastine IC50 to compound IC50 for vinblastine-resistant human HCT116/VM46 cells; assay type: functional; how it was run: as §1

SMILES | Ratio IC50 (HCT-116 [1]) | IC50 (HCT-116/VM46 [2]) [nM] | IC50 (HCT-116 [3]) [nM] | Ratio IC50 (HCT-116 [4]) | inhibition (Tubulin (Sus scrofa)) [%] | Ratio IC50 (HCT-116/VM46 [5])
CC[C@]1(NC(=O)NC)C[C@H]2CN(CCc3c([nH]c4ccccc34)[C@@](C(=O)OC)(c3cc4c(cc3OC)N(C)[C@H]3[C@@](O)(C(=O)OC)[C@H](OC(C)=O)[C@]5(CC)C=CCN6CC[C@]43[C@@H]65)C2)C1 | 10 | 530 | 0.82 | – | – | –
CC[C@]1(NC(=O)Nc2cccc(OC)c2)C[C@H]2CN(CCc3c([nH]c4ccccc34)[C@@](C(=O)OC)(c3cc4c(cc3OC)N(C)[C@H]3[C@@](O)(C(=O)OC)[C@H](OC(C)=O)[C@]5(CC)C=CCN6CC[C@]43[C@@H]65)C2)C1 | 10 | 80 | 0.77 | – | – | –
CCNC(=O)N[C@@]1(CC)C[C@H]2CN(CCc3c([nH]c4ccccc34)[C@@](C(=O)OC)(c3cc4c(cc3OC)N(C)[C@H]3[C@@](O)(C(=O)OC)[C@H](OC(C)=O)[C@]5(CC)C=CCN6CC[C@]43[C@@H]65)C2)C1 | 10 | 90 | 0.73 | – | – | –
CC[C@]1(NC(=O)N2CCCCC2)C[C@H]2CN(CCc3c([nH]c4ccccc34)[C@@](C(=O)OC)(c3cc4c(cc3OC)N(C)[C@H]3[C@@](O)(C(=O)OC)[C@H](OC(C)=O)[C@]5(CC)C=CCN6CC[C@]43[C@@H]65)C2)C1 | – | 50 | 3.9 | 10 | – | –
CC[C@]1(NC(=O)N(C)C)C[C@H]2CN(CCc3c([nH]c4ccccc34)[C@@](C(=O)OC)(c3cc4c(cc3OC)N(C)[C@H]3[C@@](O)(C(=O)OC)[C@H](OC(C)=O)[C@]5(CC)C=CCN6CC[C@]43[C@@H]65)C2)C1 | – | 80 | 2.8 | 10 | 45.1 | –
CC[C@]1(O)C[C@H]2CN(CCc3c([nH]c4ccc(F)cc34)[C@@](C(=O)OC)(c3cc4c(cc3OC)N(C)[C@H]3[C@@](O)(C(=O)OC)[C@H](OC(C)=O)[C@]5(CC)C=CCN6CC[C@]43[C@@H]65)C2)C1 | 8 | – | – | – | – | –
CC[C@]1(NC(=O)Nc2ccccc2OC)C[C@H]2CN(CCc3c([nH]c4ccccc34)[C@@](C(=O)OC)(c3cc4c(cc3OC)N(C)[C@H]3[C@@](O)(C(=O)OC)[C@H](OC(C)=O)[C@]5(CC)C=CCN6CC[C@]43[C@@H]65)C2)C1 | 10 | 65 | 0.77 | – | – | –
CCCNC(=O)N[C@@]1(CC)C[C@H]2CN(CCc3c([nH]c4ccccc34)[C@@](C(=O)OC)(c3cc4c(cc3OC)N(C)[C@H]3[C@@](O)(C(=O)OC)[C@H](OC(C)=O)[C@]5(CC)C=CCN6CC[C@]43[C@@H]65)C2)C1 | 10 | 220 | 2.7 | – | – | –
CC[C@]1(NC(=O)NC2CC2)C[C@H]2CN(CCc3c([nH]c4ccccc34)[C@@](C(=O)OC)(c3cc4c(cc3OC)N(C)[C@H]3[C@@](O)(C(=O)OC)[C@H](OC(C)=O)[C@]5(CC)C=CCN6CC[C@]43[C@@H]65)C2)C1 | 10 | 85 | 0.73 | – | – | –
CC[C@]1(NC(=O)Nc2ccc(-c3ccccc3)cc2)C[C@H]2CN(CCc3c([nH]c4ccccc34)[C@@](C(=O)OC)(c3cc4c(cc3OC)N(C)[C@H]3[C@@](O)(C(=O)OC)[C@H](OC(C)=O)[C@]5(CC)C=CCN6CC[C@]43[C@@H]65)C2)C1 | – | 470 | 6.9 | – | 48.5 | –
CC[C@]1(NC(=O)NC(C)C)C[C@H]2CN(CCc3c([nH]c4ccccc34)[C@@](C(=O)OC)(c3cc4c(cc3OC)N(C)[C@H]3[C@@](O)(C(=O)OC)[C@H](OC(C)=O)[C@]5(CC)C=CCN6CC[C@]43[C@@H]65)C2)C1 | 10 | 530 | 5.7 | – | – | –
CC[C@]1(NC(=S)NC2CCCCC2)C[C@H]2CN(CCc3c([nH]c4ccccc34)[C@@](C(=O)OC)(c3cc4c(cc3OC)N(C)[C@H]3[C@@](O)(C(=O)OC)[C@H](OC(C)=O)[C@]5(CC)C=CCN6CC[C@]43[C@@H]65)C2)C1 | – | 520 | 20 | 26 | – | –
CC[C@]1(NC(=O)NCc2ccccc2)C[C@H]2CN(CCc3c([nH]c4ccccc34)[C@@](C(=O)OC)(c3cc4c(cc3OC)N(C)[C@H]3[C@@](O)(C(=O)OC)[C@H](OC(C)=O)[C@]5(CC)C=CCN6CC[C@]43[C@@H]65)C2)C1 | – | 740 | 7.3 | – | – | –
CC[C@]12C=CCN3CC[C@@]4(c5cc([C@@]6(C(=O)OC)C[C@@H]7CN(CCc8c6[nH]c6ccccc86)C[C@@](CC)(N(C)C)C7)c(OC)cc5N(C)[C@H]4[C@@](O)(C(=O)OC)[C@@H]1OC(C)=O)[C@@H]32 | – | > 10000 | 980 | – | – | –
CCNC(=O)N[C@@]1(CC)C[C@H]2CN(CCc3c([nH]c4ccc(F)cc34)[C@@](C(=O)OC)(c3cc4c(cc3OC)N(C)[C@H]3[C@@](O)(C(=O)OC)[C@H](OC(C)=O)[C@]5(CC)C=CCN6CC[C@]43[C@@H]65)C2)C1 | 10 | 70 | 0.62 | – | – | 10
CCCCNC(=O)N[C@@]1(CC)C[C@H]2CN(CCc3c([nH]c4ccccc34)[C@@](C(=O)OC)(c3cc4c(cc3OC)N(C)[C@H]3[C@@](O)(C(=O)OC)[C@H](OC(C)=O)[C@]5(CC)C=CCN6CC[C@]43[C@@H]65)C2)C1 | – | 270 | 4.6 | – | – | –
